CAL PDZ FP-1 = CAL PDZ peptide-binding inhibitors, primary screen, biochemical, fluorescence polarization, Cer-tagged CAL PDZ, HTS; purified CAL PDZ, TMR-peptide fluorescence polarization, 1 h; AID 504414, 2011; inhibition, % at 20 µM; Golgi-associated PDZ and coiled-coil motif-containing protein (Homo sapiens), Q9HD26; actives 0.02% (n = 330,000);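 active = highest replicate inhibition of at least 40%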;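 also: plate controls were DMSO neutral control wells for no effect and unlabeled competitor peptide control wells for full effect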
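Assay system – tagged CAL PDZ protein CerCALP, purified · Timing – 1 h at RT · Compound – single point, 20 µM · Measured by – fluorescence polarization from S- and P-plane intensities, G-factor corrected · Evaluation – inhibition from polarization loss · Probe or stimulus – TMR reporter peptide T*-PRC34 · Buffer or medium – pH 7.4 phosphate-saline buffer, reducing agent, detergent, IgG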
A3A deaminase = APOBEC3A ssDNA deaminase inhibitors, primary screen, selectivity assay for APOBEC3G inhibitor project, biochemical, FAM/TAMRA oligo cleavage fluorescence. recombinant A3A, FAM/TAMRA ssDNA deamination fluorescence. DNA dC->dU-editing enzyme APOBEC-3A (Homo sapiens), P31941. actives 0.41% (n = 330,000). inhibition, % at 20 µM;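 active = at least 40% inhibition at 20 µM here, with at most 30% in a related deaminase screen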;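 also: plate controls were A3A with DMSO for no effect and wells lacking A3A enzyme for full effect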
APOBEC3G inh = APOBEC3G DNA deaminase inhibitors, primary screen, biochemical, fluorescence, single-stranded DNA substrate, uHTS; DNA dC->dU-editing enzyme APOBEC-3G (Homo sapiens), Q9HC16; recombinant A3G, ssDNA deamination FAM/TAMRA fluorescence; inhibition, % at 20 µM; actives 0.28% (n = 330,000); AID 493012, 2011;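 active = inhibition of at least 40% at 20 µM, with no more than 30% in the related APOBEC3A deaminase screen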;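 also: plate controls were DMSO wells with A3G for no effect and wells lacking A3G enzyme for full effect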
CAL PDZ FP-2 = untagged CAL PDZ binding inhibitors, primary screen, biochemical, fluorescence polarization, HTS. Golgi-associated PDZ and coiled-coil motif-containing protein (Homo sapiens), Q9HD26. purified CAL PDZ, TMR-peptide fluorescence polarization, 1 h. inhibition, % at 24.9 µM. actives 0.92% (n = 300,000);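 active = mean inhibition of at least 30% with at least half of replicates also reaching 30%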;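 also: 0% = DMSO neutral control and 100% = excess unlabeled competitor peptide PRC23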
Keap1-Nrf2 PPI = Keap1-Nrf2 protein-protein interaction inhibitors, primary screen, biochemical, fluorescence polarization, single point | Kelch-like ECH-associated protein 1 (Homo sapiens), Q14145 | Keap1 Kelch-Nrf2 peptide fluorescence polarization, 1536-well | inhibition, % at 9.4 µM | actives 0.15% (n = 340,000); in the data active = inhibition above about 12%;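 also: human Keap1 Kelch domain with fluorescein labeled Nrf2 9mer peptide probe; 0% = neutral control wells and 100% = peptide positive control; higher means more block of Keap1 binding to Nrf2 peptide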
Target sequence (Q14145 whole entry, looked up, the tested form may be a part): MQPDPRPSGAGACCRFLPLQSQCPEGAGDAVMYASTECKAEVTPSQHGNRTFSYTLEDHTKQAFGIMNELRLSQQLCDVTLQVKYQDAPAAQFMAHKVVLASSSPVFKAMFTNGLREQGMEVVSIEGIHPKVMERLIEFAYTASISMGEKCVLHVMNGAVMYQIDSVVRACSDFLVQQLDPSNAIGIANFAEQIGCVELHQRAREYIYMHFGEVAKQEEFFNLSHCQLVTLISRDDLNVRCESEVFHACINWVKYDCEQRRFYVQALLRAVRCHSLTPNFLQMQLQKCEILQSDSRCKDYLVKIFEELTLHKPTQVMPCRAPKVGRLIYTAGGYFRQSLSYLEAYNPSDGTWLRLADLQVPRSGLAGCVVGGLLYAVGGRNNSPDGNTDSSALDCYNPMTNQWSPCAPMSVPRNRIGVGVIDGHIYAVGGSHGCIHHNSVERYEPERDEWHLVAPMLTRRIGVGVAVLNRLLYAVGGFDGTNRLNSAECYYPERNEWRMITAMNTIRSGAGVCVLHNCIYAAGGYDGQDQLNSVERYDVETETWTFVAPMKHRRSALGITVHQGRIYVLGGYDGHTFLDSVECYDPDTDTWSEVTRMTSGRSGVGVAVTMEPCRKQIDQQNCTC
LANA DNA inh = inhibitors of KSHV C-LANA binding to DNA, primary screen, biochemical, fluorescence polarization, FAM-LBS DNA, MBP-C-LANA, single point. Kaposi's sarcoma herpesvirus LANA C-terminal domain (residues 932-1162) DNA binding. inhibition, % at 9 µM. actives 0.078% (n = 340,000). AID 504423, 2011;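 active = highest replicate inhibition at or above 60% at 9 µM, even if other replicates fall short; inactive = all replicates below 60% inhibition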;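 also: 0% = neutral control wells and 100% = 4 µM acridine orange control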
Active calls of the source: *; ! = a repeat was not active. Shown are actives, neighbours in structure and some others; about 1.7% of the full set was active somewhere.

How did COc1cc2c(cc1OC)CN(C(=S)Nc1ccccc1Cl)CC2 do in these assays?
A3A deaminase: 7.9; APOBEC3G inh: -0.6; CAL PDZ FP-2: 68.0*; Keap1-Nrf2 PPI: -3.1; LANA DNA inh: -0.4

Results for Cc1cc(C(=O)N2CCCC(Nc3ccccc3)C2)c2ccc(F)cc2n1 (centres undefined) ?
CAL PDZ FP-1: -0.3; A3A deaminase: -8.0; APOBEC3G inh: -6.9; Keap1-Nrf2 PPI: 4.5; LANA DNA inh: -0.7

What do the screens show for `COc1ncnc2c1ncn2CC1COC(C)(C)O1` (centres undefined)?
CAL PDZ FP-1: -0.2; A3A deaminase: -1.8; APOBEC3G inh: -4.4; Keap1-Nrf2 PPI: 0.4; LANA DNA inh: -1.2

Results for Cc1ccc(S(=O)(=O)Nc2c(C)n(C)n(-c3ccccc3)c2=O)cc1 ?
CAL PDZ FP-1: 10.2; A3A deaminase: -6.0; APOBEC3G inh: 6.8; CAL PDZ FP-2: 54.4*!; Keap1-Nrf2 PPI: -2.7; LANA DNA inh: -1.3

What do the screens show for `Oc1ccccc1C=NC(c1ccccc1)C(O)c1ccccc1` (centres undefined)?
CAL PDZ FP-1: -0.9; A3A deaminase: -2.7; APOBEC3G inh: -4.7; CAL PDZ FP-2: 3.3; Keap1-Nrf2 PPI: 1.5; LANA DNA inh: 0.6

How did COc1cc2c(=O)n(CCC(=O)NCC3CCCO3)c(=O)n(CC(=O)Nc3ccc(F)cc3)c2cc1OC (centres undefined) do in these assays?
CAL PDZ FP-1: 0.0; A3A deaminase: 0.0; APOBEC3G inh: -1.4; CAL PDZ FP-2: -3.8; Keap1-Nrf2 PPI: -1.2; LANA DNA inh: -1.4

What do the screens show for `O=S(=O)(c1cccc(-c2n[nH]c(=S)n2-c2ccccc2Cl)c1)N1CCOCC1`?
CAL PDZ FP-1: -1.2; A3A deaminase: -6.0; APOBEC3G inh: 24.4; CAL PDZ FP-2: 6.9; Keap1-Nrf2 PPI: 0.2; LANA DNA inh: -0.2

Results for Cc1cc(=O)oc(C)c1C(=O)NCCNC(=O)c1c(C)cc(=O)oc1C ?
CAL PDZ FP-1: -0.3; A3A deaminase: -4.4; APOBEC3G inh: -4.4; CAL PDZ FP-2: -1.0; Keap1-Nrf2 PPI: -0.4; LANA DNA inh: 0.1

What do the screens show for `Cc1cc(-c2ccc(C(C)C)c(S(=O)(=O)Nc3ccccn3)c2)on1`?
CAL PDZ FP-1: -1.2; A3A deaminase: 2.4; APOBEC3G inh: -1.0; CAL PDZ FP-2: 2.4; Keap1-Nrf2 PPI: 0.4; LANA DNA inh: -1.5

What do the screens show for `O=C(NCCCN1CCOCC1)C(=O)NCC1OCCN1S(=O)(=O)c1ccc(F)cc1` (centres undefined)?
CAL PDZ FP-1: -3.3; A3A deaminase: -5.0; APOBEC3G inh: -5.6; CAL PDZ FP-2: -3.9; Keap1-Nrf2 PPI: 0.0; LANA DNA inh: -2.2

How did CNc1nc(NN)nc(Nc2ccccc2)n1 do in these assays?
CAL PDZ FP-1: -2.2; A3A deaminase: -3.6; APOBEC3G inh: -3.7; CAL PDZ FP-2: 58.2*; Keap1-Nrf2 PPI: -3.7; LANA DNA inh: 0.5

What do the screens show for `C/C(=N\N1C(=O)CSC1=S)c1ccc(Br)cc1`?
CAL PDZ FP-1: -1.5; A3A deaminase: -1.8; APOBEC3G inh: -2.6; CAL PDZ FP-2: 43.8*; Keap1-Nrf2 PPI: -2.6; LANA DNA inh: -0.6

Results for COc1ccccc1NS(=O)(=O)c1cc(NC(=O)c2ccc(NC(C)=O)cc2)ccc1N1CCOCC1 ?
CAL PDZ FP-1: -2.5; CAL PDZ FP-2: -12.9; Keap1-Nrf2 PPI: -4.6; LANA DNA inh: -0.5

Results for CCN(Cc1cnn(C)c1)C(=O)C1CCC(=O)N(CCc2ccc(OC)cc2)C1 (centres undefined) ?
CAL PDZ FP-1: -0.6; A3A deaminase: -6.4; APOBEC3G inh: -6.6; CAL PDZ FP-2: 85.9*; Keap1-Nrf2 PPI: -0.3; LANA DNA inh: -1.4

How did Cc1ccc(S(=O)(=O)N2CCCCC2C(=O)NCc2ccco2)cc1 (centres undefined) do in these assays?
CAL PDZ FP-1: 0.0; A3A deaminase: -1.6; APOBEC3G inh: -3.5; CAL PDZ FP-2: -1.7; Keap1-Nrf2 PPI: -2.3; LANA DNA inh: -0.3

Results for CC(=O)c1ccc(NC(=O)c2noc3c2CCC3)cc1 ?
A3A deaminase: 38.9; APOBEC3G inh: 8.0; CAL PDZ FP-2: 68.3*; Keap1-Nrf2 PPI: 0.7; LANA DNA inh: 2.0

How did CCCCNC(=S)N1CCN(c2ccccc2Cl)CC1 do in these assays?
CAL PDZ FP-1: 0.8; A3A deaminase: -1.7; APOBEC3G inh: -10.2; CAL PDZ FP-2: 74.9*; Keap1-Nrf2 PPI: -2.3; LANA DNA inh: 1.3

How did O=C(CSc1nc2nn(-c3ccccc3)c(=O)c-2c2n1CCCCC2)c1ccc(OC(F)F)cc1 do in these assays?
CAL PDZ FP-1: -2.1; A3A deaminase: -1.9; APOBEC3G inh: -5.6; CAL PDZ FP-2: 26.3; Keap1-Nrf2 PPI: -4.1; LANA DNA inh: -2.1

How did NS(=O)(=O)c1ccc(NC(=O)COC(=O)CCCN2C(=O)c3cccc4cccc(c34)C2=O)cc1 do in these assays?
CAL PDZ FP-1: -1.6; A3A deaminase: 0.1; APOBEC3G inh: -0.2; CAL PDZ FP-2: 60.0*; Keap1-Nrf2 PPI: -3.6; LANA DNA inh: 0.7

What do the screens show for `CCN(CC(=O)Nc1c(F)cccc1F)C(=O)Cn1[nH]c(=O)c2ccccc2c1=O`?
CAL PDZ FP-1: -0.3; A3A deaminase: 1.6; APOBEC3G inh: -4.6; CAL PDZ FP-2: 77.8*; Keap1-Nrf2 PPI: -0.6; LANA DNA inh: 0.6

Results for CSc1nc2sc3c(c2c(=O)n1C)CCC3 ?
CAL PDZ FP-1: -0.8; A3A deaminase: -1.3; APOBEC3G inh: -2.4; CAL PDZ FP-2: 71.5*; Keap1-Nrf2 PPI: -4.1; LANA DNA inh: 0.5

How did O=c1c2cc(O)c(O)cc2oc2cc(O)c(C3OC(CO)C(O)C(O)C3O)c(O)c12 (centres undefined) do in these assays?
CAL PDZ FP-1: -0.8; A3A deaminase: -3.5; APOBEC3G inh: -4.8; CAL PDZ FP-2: -3.1; Keap1-Nrf2 PPI: -1.7; LANA DNA inh: 67.3*

What do the screens show for `O=C1NC(c2ccc(Br)cc2)Nc2ccccc21` (centres undefined)?
CAL PDZ FP-1: -0.8; A3A deaminase: 2.4; APOBEC3G inh: -3.4; CAL PDZ FP-2: 5.1; Keap1-Nrf2 PPI: -6.3; LANA DNA inh: 106.9*

Results for COc1ccc(-c2nc3ccccc3o2)cc1OC ?
CAL PDZ FP-1: 43.6*; A3A deaminase: -2.7; APOBEC3G inh: 2.6; CAL PDZ FP-2: -4.3; Keap1-Nrf2 PPI: 2.4; LANA DNA inh: 0.1

Results for Cc1cnc(NC(=O)C2CC=CCC2)s1 (centres undefined) ?
CAL PDZ FP-1: -0.8; A3A deaminase: 6.8; APOBEC3G inh: -14.0; CAL PDZ FP-2: 5.8; Keap1-Nrf2 PPI: -4.2; LANA DNA inh: -0.3

How did COc1ccc(Cc2nnc(SCC(=O)NC3(C#N)CCCCC3)n2N)cc1 do in these assays?
CAL PDZ FP-1: -2.4; A3A deaminase: -3.7; APOBEC3G inh: -1.8; CAL PDZ FP-2: 0.4; Keap1-Nrf2 PPI: -1.8; LANA DNA inh: -0.2

High-throughput results deposited in PubChem by several laboratories.
